Assay results from ChEMBL document CHEMBL5303300, “EUbOPEN Chemogenomics Library - Multiplex” (2023).
“And” between values parts separate entries of the source, which are not always exact repeats. Identical values can stand only once.

System: U2OS
Test: Multiplex assay against U2OS
Assay type: toxicity, cell-based
Details: human, 10 µM, compound concentration 10 uM, number of replicates 2
How it was run: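 With compound added, live cells were imaged on a CQ1 microscope at 37°C and 5% CO2; staining with Hoechst33342, BioTracker Green Microtubule Cytoskeleton Dye, MitoTracker Red and Annexin V Alexa Fluor 680 had been done at seeding. The CellPathfinder machine-learning gating scheme split cells into Hoechst high-intensity objects or normal cells, normal cells into healthy, pyknosed or fragmented nuclei, and pyknosed cells into mitotic or apoptotic. The tubulin, mitochondrial-mass and membrane-permeability phenotypes are per cents of healthy-nucleus cells.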

## CC(=O)O[C@H]1C(=O)[C@@]2(C)[C@H]([C@H](OC(=O)c3ccccc3)[C@]3(O)C[C@H](OC(=O)[C@H](O)[C@@H](NC(=O)c4ccccc4)c4ccccc4)C(C)=C1C3(C)C)[C@]1(OC(C)=O)CO[C@@H]1C[C@@H]2O [PACLITAXEL]
12 h
  Population Apoptotic (%): 75% and 81% and 77%
  Population Healthy Nuclei (%): 47% and 63% and 72% and 76%
  Population Hoechst High Intensity Objects (%): 0%
  Population Membrane Permeable-Phenotype (%): 6% and 3% and 4%
  Population Mitochondria Different-Phenotype (%): 12% and 10% and 16% and 15%
  Population Mitotic Cells (%): 25% and 18% and 22%
  Population Normal (%): 100% and 99%
  Population Pyknosed Nuclei (%): 11% and 18% and 15% and 13%
  Population Tubulin-Different-Phenotype (%): 33% [middle of 4 runs]
24 h
  Population Apoptotic (%): 72% and 57% and 74% and 78%
  Population Healthy Nuclei (%): 33% and 55% and 66% and 65%
  Population Hoechst High Intensity Objects (%): 2% and 0%
  Population Membrane Permeable-Phenotype (%): 7% and 3%
  Population Mitochondria Different-Phenotype (%): 27% [middle of 4 runs]
  Population Mitotic Cells (%): 27% and 42% and 26% and 21%
  Population Normal (%): 97% and 100% and 99%
  Population Pyknosed Nuclei (%): 26% and 25% and 20%
  Population Tubulin-Different-Phenotype (%): 21% and 19% and 36%
48 h
  Population Apoptotic (%): 77% and 76% and 90% and 93%
  Population Healthy Nuclei (%): 33% and 30% and 56% and 60%
  Population Hoechst High Intensity Objects (%): 0%
  Population Mitochondria Different-Phenotype (%): 38% and 42% and 41%
  Population Normal (%): 100% and 99%
  Population Pyknosed Nuclei (%): 35% and 28% and 32%
  Population Tubulin-Different-Phenotype (%): 33% and 28% and 32% and 41%
